In ChEMBL document CHEMBL1122008, “Lipophilic 5'-(alkyl phosphate) esters of 1-beta-D-arabinofuranosylcytosine and its N4-acyl and 2,2'-anhydro-3'-O-acyl derivatives as potential prodrugs” (1982):

Key:
Type in all cases: functional
Mus musculus [1] = assay: Antitumor activity against L1210 leukemia in mice (Percent increase in life span.) at the dose of 468 mg/kg (mice surviving 20 or more days)
Outline: (§1)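 Male B6D2F1J mice, groups of 5–9, inoculated ip with 10^5 L1210 cells on day 0. Dosing starts day 1 on a qd×5 or q4d(2,6) schedule. Vehicles are sterile water, pH 7.4 0.05 M potassium phosphate buffer, or 0.4% Tween 80/0.5% CMC/0.9% benzyl alcohol/0.9% saline. %ILS = (T/C − 1)×100 from median survival. Weights taken days 1 and 7.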

Mus musculus [2] = assay: Antitumor activity against L1210/ara-C leukemia in mice (Average weight per mouse on day 1.) at the dose of 468 mg/kg
Outline: (§2)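 Male B6D2F1J mice, groups of 5–9, inoculated ip with 10^5 L1210/ara-C cells on day 0. Dosing began day 1 on a qd×5 or q4d(2,6) schedule. Ara-C was given in sterile water, the n-butyl phosphate ester in 0.05 M pH 7.4 potassium phosphate buffer, and others as suspensions in 0.4% Tween 80/0.5% CMC/0.9% benzyl alcohol/0.9% saline. Mice were weighed on days 1 and 7; 7-day change given in g and %.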

Mus musculus [3] = assay: Antitumor activity against L1210 leukemia in mice (Percent increase in life span.) at the dose of 117 mg/kg; outline: as §1
Mus musculus [4] = assay: Antitumor activity against L1210 leukemia in mice (Average weight per mouse on day 1.) at the dose of 117 mg/kg
Outline: (§3)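 Male B6D2F1J mice (5–9 per group) received 10^5 L1210 cells i.p. on day 0 and drug from day 1, given qd×5 or q4d(2,6). Vehicles were sterile water, 0.05 M potassium phosphate pH 7.4, or 0.4% Tween 80/0.5% CMC/0.9% benzyl alcohol/0.9% saline. Read-out is average body weight per mouse (g) on day 1.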

Mus musculus [5] = assay: Antitumor activity against L1210/ara-C leukemia in mice (Average 7-day weight change (%)) at the dose of 234 mg/kg
Outline: (§4)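 Male B6D2F1J mice (5–9 per group) were given 10^5 L1210/ara-C cells i.p. on day 0, with treatment from day 1 on qd×5 or q4d(2,6). Vehicles were sterile water, pH 7.4 0.05 M phosphate buffer, or a Tween 80/CMC/benzyl alcohol saline suspension. Weights were taken on days 1 and 7; change is expressed in g/mouse and as a percentage.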

Mus musculus [6] = assay: Antitumor activity against L1210 leukemia in mice (Average 7-day weight change) at the dose of 468 mg/kg
Outline: (§5)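 Male B6D2F1J mice, groups of five to nine, inoculated ip with 10^5 L1210 cells on day 0. Drug treatment started day 1 on qd×5 or q4d(2,6) schedule. Vehicles: ara-C in sterile water; the n-butyl phosphate ester in 0.05 M pH 7.4 potassium phosphate buffer; others as suspensions in 0.4% Tween 80/0.5% low-density CMC/0.9% benzyl alcohol/0.9% saline. Mice weighed days 1 and 7; 7-day weight change given as g/mouse and %.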

Mus musculus [7] = assay: Antitumor activity against L1210/ara-C leukemia in mice (Percent increase in life span.) at the dose of 468 mg/kg
Outline: (§6)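 Same protocol as the L1210 assay, but with 10^5 kinase-deficient L1210/ara-C cells inoculated ip into male B6D2F1J mice (groups of 5–9) on day 0. Treatment begins day 1, qd×5 or q4d(2,6). %ILS = (T/C − 1)×100 using median survival times of treated and control groups. Body weight recorded days 1 and 7.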

Mus musculus [8] = assay: Antitumor activity against L1210 leukemia in mice (Average 7-day weight change) at the dose of 117 mg/kg; outline: as §5
Mus musculus [9] = assay: Antitumor activity against L1210 leukemia in mice (Percent increase in life span.) at the dose of 234 mg/kg (mice surviving 20 or more days); outline: as §1
Mus musculus [10] = assay: Antitumor activity against L1210/ara-C leukemia in mice (Average 7-day weight change) at the dose of 117 mg/kg; outline: as §4
Mus musculus [11] = assay: Antitumor activity against L1210 leukemia in mice (Average 7-day weight change (%)) at the dose of 234 mg/kg; outline: as §5
Mus musculus [12] = assay: Antitumor activity against L1210 leukemia in mice (Average weight per mouse on day 1.) at the dose of 468 mg/kg; outline: as §3
Mus musculus [13] = assay: Antitumor activity against L1210/ara-C leukemia in mice (Average 7-day weight change (%)) at the dose of 468 mg/kg; outline: as §4
Mus musculus [14] = assay: Antitumor activity against L1210/ara-C leukemia in mice (Average 7-day weight change) at the dose of 468 mg/kg; outline: as §4
Mus musculus [15] = assay: Antitumor activity against L1210 leukemia in mice (Average 7-day weight change) at the dose of 234 mg/kg; outline: as §5
Mus musculus [16] = assay: Antitumor activity against L1210/ara-C leukemia in mice (Percent increase in life span.) at the dose of 234 mg/kg; outline: as §6
Mus musculus [17] = assay: Antitumor activity against L1210/ara-C leukemia in mice (Average 7-day weight change) at the dose of 234 mg/kg; outline: as §4
Mus musculus [18] = assay: Antitumor activity against L1210/ara-C leukemia in mice (Average 7-day weight change (%)) at the dose of 117 mg/kg; outline: as §4
Mus musculus [19] = assay: Antitumor activity against L1210 leukemia in mice (Average weight per mouse on day 1.) at the dose of 234 mg/kg; outline: as §3
Mus musculus [20] = assay: Antitumor activity against L1210/ara-C leukemia in mice (Average weight per mouse on day 1.) at the dose of 117 mg/kg; outline: as §2
Mus musculus [21] = assay: Antitumor activity against L1210/ara-C leukemia in mice (Percent increase in life span.) at the dose of 117 mg/kg; outline: as §6
Mus musculus [22] = assay: Antitumor activity against L1210 leukemia in mice (Average 7-day weight change (%)) at the dose of 117 mg/kg; outline: as §5
Mus musculus [23] = assay: Antitumor activity against L1210/ara-C leukemia in mice (Average weight per mouse on day 1.) at the dose of 234 mg/kg; outline: as §2
Mus musculus [24] = assay: Antitumor activity against L1210 leukemia in mice (Average 7-day weight change (%)) at the dose of 468 mg/kg; outline: as §5

SMILES: CCCCCCCCCCCCCCCC(=O)O[C@H]1[C@@H]2Oc3nc(=N)ccn3[C@@H]2O[C@@H]1COP(=O)(O)OCC
- ILS at 468 mg/kg (Mus musculus [1]): 100%
- Average weight (Mus musculus [2]): 22 g mouse-1
- ILS at 117 mg/kg (Mus musculus [3]): 75%
- Average weight (Mus musculus [4]): 24.4 g mouse-1
- Weight change (Mus musculus [5]): 1%
- Weight change (Mus musculus [6]): -3.8 g mouse-1
- ILS at 468 mg/kg (Mus musculus [7]): -13%
- Weight change (Mus musculus [8]): -1.6 g mouse-1
- ILS at 234 mg/kg (Mus musculus [9]): 138%
- Weight change (Mus musculus [10]): 2 g mouse-1
- Weight change (Mus musculus [11]): -11%
- Average weight (Mus musculus [12]): 23.6 g mouse-1
- Weight change (Mus musculus [13]): -20%
- Weight change (Mus musculus [14]): -2.4 g mouse-1
- Weight change (Mus musculus [15]): -2.6 g mouse-1
- ILS at 234 mg/kg (Mus musculus [16]): 0%
- Weight change (Mus musculus [17]): 0.2 g mouse-1
- Weight change (Mus musculus [18]): 9%
- Average weight (Mus musculus [19]): 24.2 g mouse-1
- Average weight (Mus musculus [20]): 22.4 g mouse-1
- ILS at 117 mg/kg (Mus musculus [21]): 0%
- Weight change (Mus musculus [22]): -7%
- Average weight (Mus musculus [23]): 21.4 g mouse-1
- Weight change (Mus musculus [24]): -16%
